Results on one compound are retold here after ChEMBL document CHEMBL1121475, “Inhibitors of indoleethylamine N-methyltransferase. Derivatives of 3-methyl-2-thiazolidinimine. In vitro, in vivo, and metabolic studies” (J Med Chem, 1980).

“And” between values parts separate entries of the source, which are not always exact repeats. Equal entries are not always repeated.

The test system of data set [1] is Oryctolagus cuniculus. The data set can be described thus: 200 mg/kg of [14C]- radiolabeled compound was orally administered in rabbit4, and radioactivity content in urine was estimated at. The conditions noted are these: rabbit, in vivo, po.
For data set [2], the system named is Oryctolagus cuniculus. The data set is described as follows: 100 mg/kg of [14C]- radiolabeled compound was orally (gavage) administered in rabbit 1, and radioactivity content in lung was estimated. The conditions noted are these: in vivo, po.
The subject of data set [3] is Oryctolagus cuniculus. The data set is described as follows: Evaluation of formation of 3-Methyl-thiazolidin-2-ylideneamine from the radiolabeled compound, orally administered, from rabbit 2,4 kidney was analyzed by Gas-liquid chromatographic analysis. Type of data set: ADME, organism-based. The conditions noted are these: in vivo, po. Put shortly:
(§1)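 Rabbit 2 was gavaged twice with [14C]-labelled parent amide, 100 mg/kg each dose (204.6 dpm/μg), 2 h apart, and killed 2 h after the second dose. Urine (0-4 h), blood, liver, lung and kidney were taken. The metabolite was measured by GLC of trimethylsilyl derivatives (3% OV-210, 95 °C, internal standard 3-ethyl-2-thiazolidinimine). Values are % of radioactivity as metabolite, mean of two determinations.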

Data set [4] deals with Indolethylamine N-methyltransferase (Oryctolagus cuniculus). The data set can be described thus: In vivo evaluation of specific activity against rabbit lung Indoleethylamine-N-methyltransferase at oral dose of 25 mg/kg.
Data set [5] has the same test system. The data set is described as follows: In vivo evaluation of specific activity against rabbit lung Indoleethylamine-N-methyltransferase at intravenous dose of 5 mg/kg.
Data set [6] has as its system Oryctolagus cuniculus. The data set is described as follows: 100 mg/kg of [14C]- radiolabeled compound was orally (gavage) administered in rabbit3, and radioactivity content in urine was estimated at 48-72 h. The conditions noted are these: rabbit, in vivo, po.
Data set [7] deals with Oryctolagus cuniculus. The data set is described as follows: 200 mg/kg of [14C]- radiolabeled compound was orally administered in rabbit4, and radioactivity content in urine was estimated at total hours. The conditions noted are these: rabbit, in vivo, po.
Data set [8] in a line: Dose that causes approximately 50% lethality in mice, when given perorally. Type of data set: ADME, organism-based. The conditions noted are these: mouse, in vivo, po. Put shortly:
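Mice in groups of one to three were dosed orally. Deaths were scored on day 7 after dosing, and the LD50 was obtained by graphical interpolation.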

The subject of data set [9] is Oryctolagus cuniculus. The data set can be described thus: Evaluation of formation of 3-Methyl-thiazolidin-2-ylideneamine from the radiolabeled compound, orally administered, from rabbit 1 urine was analyzed at 0-2 hr by Gas-liquid chromatographic analysis. The conditions noted are these: in vivo, po.
Data set [10] concerns Oryctolagus cuniculus. The data set can be described thus: Percent of 3-Methyl-thiazolidin-2-ylideneamine as administered dose was reported in rabbit 4 by Gas-liquid chromatographic analysis. The conditions noted are these: in vivo. Type of data set: ADME, organism-based. The essentials: (§2)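 Rabbits 3 (single 100 mg/kg) and 4 (two 100 mg/kg doses 2 h apart) were gavaged with [14C]-labelled parent amide (204.6 dpm/μg). They were not killed; urine was collected 0-24 h. The metabolite was quantified by GLC of trimethylsilylated extracts against an internal-standard peak-height-ratio curve. Results are given as % of urinary radioactivity or % of administered dose, mean of two determinations.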

Data set [11] concerns Oryctolagus cuniculus. The data set can be described thus: Radioactivity measurements were performed following oral administration of the 100 mg/kg in rabbit 6 after 2 hr in plasma. The arrangement: dose 100 mg/kg, route oral. The conditions noted are these: in vivo. Type of data set: ADME, organism-based. Put shortly:
(§3)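 Male rabbits (900-1060 g) received [14C]-labelled parent amide, 100 mg/kg (251.7 dpm/μg, pH about 4.5), by gavage. At 2 or 6 h they were killed by air injection into the ear vein. Blood was drawn by cardiac puncture; brain and lung were homogenized in water (1 g = 10 mL). Radioactivity is expressed as μg equivalents of parent per g or mL.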

Data set [12] has as its system Oryctolagus cuniculus. The data set can be described thus: 200 mg/kg of [14C]- radiolabeled compound was orally administered in rabbit4, and radioactivity content in urine was estimated at 24-48 h. The conditions noted are these: rabbit, in vivo, po.
Data set [13] deals with Oryctolagus cuniculus. The data set is described as follows: 100 mg/kg of [14C]- radiolabeled compound was orally (gavage) injected in rabbit, and radioactivity content in feces was estimated. Format: ADME, organism-based. The conditions noted are these: in vivo, po. Put shortly: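 Rabbit given 100 mg/kg [14C]-labelled drug by gavage, 204.6 dpm/μg, in water/0.1 N HCl at 6.66 mg/mL. Rabbit 1 was killed at 2 h and liver, lung, kidney and blood taken; tissue values are μg equivalents/g and tissue:plasma ratio. Rabbit 3 was kept for urine (0-24, 24-48, 48-72 h) and feces (0-48 h), expressed as % of dose.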

Data set [14] concerns Oryctolagus cuniculus. The data set can be described thus: Radioactivity measurements were performed following oral administration of the 100 mg/kg in rabbit 5 after 2 hr lung. Type of data set: ADME, organism-based. The arrangement: dose 100 mg/kg, route oral. The conditions noted are these: in vivo. Put shortly: as §3
Data set [15] has as its system Oryctolagus cuniculus. The data set is described as follows: Evaluation of formation of 3-Methyl-thiazolidin-2-ylideneamine from the radiolabeled compound, orally administered, from rabbit 3 urine was analyzed at 0-2 hr by Gas-liquid chromatographic analysis. Type of data set: ADME, organism-based. The conditions noted are these: in vivo, po, in the assay text read “0-24 hr” for “0-2 hr”. Put shortly: as §2

Data set [16] has as its system Oryctolagus cuniculus. The data set can be described thus: Radioactivity measurements were performed following oral administration of the 100 mg/kg in rabbit 7 after 6 hr in plasma. Type of data set: ADME, organism-based. The arrangement: dose 100 mg/kg, route oral. The conditions noted are these: in vivo. Put shortly:
as §3

Data set [17] concerns Oryctolagus cuniculus. The data set is described as follows: Percent of 3-Methyl-thiazolidin-2-ylideneamine as administered dose was reported in rabbit 1. Format: ADME, organism-based. The conditions noted are these: in vivo.
Data set [18] relates to Oryctolagus cuniculus. The data set is described as follows: 200 mg/kg of [14C]- radiolabeled compound was intravenously (gavage) injected in rabbit4, and radioactivity content in feces was estimated at total hours. The conditions noted are these: rabbit, in vivo, po, in the assay text read “orally (gavage) administered” for “intravenously (gavage) injected”. Format: ADME, organism-based. The essentials:
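Rabbit given two 100 mg/kg gavage doses of [14C]-labelled drug, 2 h apart, 204.6 dpm/μg, 6.66 mg/mL in water/0.1 N HCl. Rabbit 2 was killed 2 h after the last dose and liver, lung, kidney and plasma taken (μg equivalents/g; tissue:plasma ratio). Rabbit 4 gave urine over 0-4, 0-24, 24-48 and 48-72 h and feces over 0-48 h, as % of dose.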

Data set [19] concerns Oryctolagus cuniculus. The data set is described as follows: Radioactivity measurements were performed following oral administration of the 100 mg/kg in rabbit 8 after 6 hr in plasma. Format: ADME, organism-based. The arrangement: dose 100 mg/kg, route oral. The conditions noted are these: in vivo. Put shortly:
as §3

Data set [20] in a line: Dose that causes approximately 50% lethality in mice, when given intraperitoneally; Value ranges from 1000-1500. Type of data set: ADME, organism-based. The conditions noted are these: mouse, in vivo, ip.
Data set [21] concerns Oryctolagus cuniculus. The data set can be described thus: Evaluation of formation of 3-Methyl-thiazolidin-2-ylideneamine from the radiolabeled compound, orally administered, from rabbit 2,4 liver was analyzed by Gas-liquid chromatographic analysis. Type of data set: ADME, organism-based. The conditions noted are these: in vivo, po. Put shortly: as §1
Data set [22] concerns Oryctolagus cuniculus. The data set is described as follows: Evaluation of formation of 3-Methyl-thiazolidin-2-ylideneamine from the radiolabeled compound, orally administered, from rabbit 2,4 lung was analyzed by Gas-liquid chromatographic analysis. Type of data set: ADME, organism-based. The conditions noted are these: in vivo, po. The essentials:
as §1

The target in data set [23] is Indolethylamine N-methyltransferase (Homo sapiens) (UniProt O95050). The data set can be described thus: In vitro evaluation of Indoleethylamine-N-methyltransferase in human lung preparations for ability to inhibit conversion of N-methyltryptamine (NMT) to N,N-dimethyltryptamine (DMT) at dose 25 ug/mL. Format: tissue-based. Put shortly: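 Human lung INMT was taken from the 50000g supernatant, cut with 40-60% ammonium sulfate, dialysed and purified on Sephadex G-150. The reaction contained 0.007 M N-methyltryptamine stock, S-[methyl-14C]adenosylmethionine and potassium phosphate, pH 7.9, in 0.105 mL, run 90 min at 37 °C. It was stopped with borate at pH 10. [14C]DMT was extracted into isoamyl alcohol and counted by scintillation.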

Data set [24] deals with Oryctolagus cuniculus. The data set can be described thus: 200 mg/kg of [14C]- radiolabeled compound was orally administered in rabbit2, and radioactivity content in urine was estimated at 0-4 hr. The conditions noted are these: rabbit, in vivo, po.

Sequence of Indolethylamine N-methyltransferase (Homo sapiens) (O95050 whole entry): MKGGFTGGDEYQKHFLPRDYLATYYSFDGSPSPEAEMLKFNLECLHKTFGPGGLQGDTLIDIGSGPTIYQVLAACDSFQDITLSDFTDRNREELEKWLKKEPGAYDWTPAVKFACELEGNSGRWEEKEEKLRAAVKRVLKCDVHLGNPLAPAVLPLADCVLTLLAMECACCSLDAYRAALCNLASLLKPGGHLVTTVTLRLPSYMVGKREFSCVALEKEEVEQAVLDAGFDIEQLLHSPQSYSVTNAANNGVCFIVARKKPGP

As for `CN1CCS/C1=N\C(=O)CCC(=O)/N=C1/SCCN1C`, the Administered dose was 87.1% in the data set on Oryctolagus cuniculus [1]; 0.2% with Oryctolagus cuniculus [6]; 88% in the data set with Oryctolagus cuniculus [7]; 41.3% with Oryctolagus cuniculus [10]; 0.8% with Oryctolagus cuniculus [12]; 9% and 1% in the data set with Oryctolagus cuniculus [13]. The Administered dose was 27.9% in the data set on Oryctolagus cuniculus [17], 94% in the data set with Oryctolagus cuniculus [18] and 24% in the data set with Oryctolagus cuniculus [24]. In the data set on Oryctolagus cuniculus [2], the Radioactivity concentration was 36.3 µg/g. The Radioactivity is given as 65.3% with Oryctolagus cuniculus [3], 51.3% in the data set with Oryctolagus cuniculus [15], 34.4% in the data set with Oryctolagus cuniculus [21] and 75.4% in the data set on Oryctolagus cuniculus [22]. Further, the values for the Specific activity in data set [4] and in data set [5] were 14100 dpm and 37000 dpm, respectively. Further, the LD50 – broadly, the dose at which mortality reaches 50% – in data set [8] was 1460 mg/kg; in data set [20], 1000 mg/kg. Moreover, the Percent of urinary radioactivity in the data set on Oryctolagus cuniculus [9] was found to be 57.2%. For the same compound, the Radioactivity level is 21.1 µg/mL in the data set on Oryctolagus cuniculus [11], 36.4 µg/g in the data set with Oryctolagus cuniculus [14], 4.1 µg/mL in the data set with Oryctolagus cuniculus [16] and 4 µg/mL in the data set on Oryctolagus cuniculus [19]. Further, in [23], the inhibition (as a rule, the change of the read-out against control, counted positive when it falls) was 12%.
